Measurements: ChEMBL document CHEMBL1781886, “Monoterpenoid indole alkaloids from Gardneria ovata” (J Nat Prod, 2011)

What was measured:
Type in all cases: functional, cell-based
HL-60 = assay: Cytotoxicity against human HL60 cells by MTT assay
Method in brief: (§1)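 MTT viability read-out on five human cancer lines tested in parallel: breast MCF-7, hepatocellular SMMC-7721, myeloid leukemia HL-60, colon SW480 and lung A-549. IC50 derived by the Reed and Muench method.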

SMMC-7721 = assay: Cytotoxicity against human SMMC7721 cells by MTT assay; method in brief: as §1
MCF7 = assay: Cytotoxicity against human MCF7 cells by MTT assay; method in brief: as §1
SW480 = assay: Cytotoxicity against human SW480 cells by MTT assay; method in brief: as §1
A549 = assay: Cytotoxicity against human A549 cells by MTT assay; method in brief: as §1

Measured: IC50

COC/C=C1\CN2[C@H]3C[C@@H]1[C@@H]1COC4=Nc5cc6c(c(O[C@@H]7O[C@H](CO)[C@@H](O)[C@H](O)[C@H]7O)c5[C@@]43C[C@@H]12)OCO6
> 40 µM: all assays above

C/C=C1/CN2[C@H]3C[C@@H]1[C@@H]1COC4=Nc5c(cc(OC)c(OC)c5OC)[C@@]43C[C@@H]12
> 40 µM: all assays above

C/C=C1/C[N+]2([O-])[C@H]3C[C@@]45C(=Nc6cc7c(c(OC)c64)OCO7)OC[C@H]3[C@H]1C[C@@H]52
> 40 µM: all assays above

COc1cc(OC)c2c(c1)[C@@]13C[C@H]4[C@@H](COC1=N2)[C@H]1C[C@@H]3N4C/C1=C\CO
> 40 µM: all assays above

COC/C=C1\C[N+]2([O-])[C@H]3C[C@@]45C(=Nc6cc7c(c(OC)c64)OCO7)OC[C@H]3[C@H]1C[C@@H]52
> 40 µM: all assays above

C/C=C1/C[N+]2([O-])CC[C@]34C=C(CO)[C@H]1C[C@@]32Nc1ccccc14 (stereo not given in full)
> 40 µM: all assays above

C/C=C1/CN2[C@H]3C[C@@H]1[C@@H]1COC4=Nc5c(OC)cc(OC)cc5[C@@]43C[C@@H]12
> 40 µM: all assays above

COc1c2c(cc3c1[C@@]14C[C@H]5[C@@H](COC1=N3)[C@H]1C[C@@H]4N5C/C1=C\CO)OCO2
> 40 µM: all assays above
